Measured values: ChEMBL document CHEMBL1142648, “Enhancement in antimicrobial activity of 2-(phenyl)-3-(2-butyl-4-chloro-1H-imidazolyl)-5-butylate isoxazolidine” (2005)
In brackets after ≈: the same amount, converted by molar mass.

Legend:
Escherichia coli = experiment: Minimum inhibitory concentration against Escherichia coli; assay type: functional
Procedure, shortened: (§1)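 Broth tube dilution in brain heart infusion broth, 5 mL final volume. Compounds were dissolved in DMSO, diluted 1:9 with water, then serially diluted in medium. Cells were added at a final 2 × 10^3 CFU/mL and incubated at 37 °C for 24 h. Turbidity was read at 640 nm. MIC is the lowest concentration with no growth, confirmed by spreading 10 µL of clear tubes on BHI agar.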

Bacillus subtilis = experiment: Minimum inhibitory concentration against Bacillus subtilis; assay type: functional; procedure, shortened: as §1
Aspergillus niger = experiment: Minimum inhibitory concentration against Aspergillus niger; assay type: functional
Procedure, shortened: (§2)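 Fungal MIC by tube dilution in potato dextrose broth, 5 mL final volume. Compounds were taken up in DMSO, diluted 1:9 with water, then serially diluted in medium. Spore suspension was added at a final 2 × 10^3 CFU/mL and incubated at 28 °C for 48 h. Absorbance was read at 640 nm. MIC is the lowest no-growth concentration, checked by subculturing 10 µL onto potato dextrose agar and examining under a microscope.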

Staphylococcus aureus = experiment: Minimum inhibitory concentration against Staphylococcus aureus; assay type: functional; procedure, shortened: as §1
Fusarium verticillioides = experiment: Minimum inhibitory concentration against Fusarium moniliforme; assay type: functional; procedure, shortened: as §2
Cephalosporium = experiment: Minimum inhibitory concentration against Cephalosporium acremonium; assay type: functional, Hapsidospora chrysogena; procedure, shortened: as §2
[1] = Escherichia coli, read-out: MIC
[2] = Bacillus subtilis, read-out: MIC
[3] = Staphylococcus aureus, read-out: MIC

Compound | MIC (Escherichia coli) | MIC (Bacillus subtilis) | MIC (Aspergillus niger) | MIC (Staphylococcus aureus) | MIC (Fusarium verticillioides) | MIC (Cephalosporium) | MIC (Cephalosporium; Hapsidospora chrysogena) | MIC (Escherichia coli; [1]) | MIC (Bacillus subtilis; [2]) | MIC (Staphylococcus aureus; [3])
CCCCOC(=O)[C@H]1C[C@@H](c2[nH]c(CCCC)nc2Cl)N(c2ccccc2)O1 (stereo in doubt; B) | 11 µg/mL (≈ 27.1 µM) | 7 µg/mL (≈ 17.2 µM) | 36 µg/mL (≈ 88.7 µM) | 8 µg/mL (≈ 19.7 µM) | 28 µg/mL (≈ 69 µM) | 33 µg/mL (≈ 81.3 µM) |  |  |  | 
NYSTATIN |  |  | 12 µg/mL |  | 14 µg/mL |  | 11 µg/mL |  |  | 
CCCCOC(=O)[C@H]1C[C@@H](c2[nH]c(CCCC)nc2Cl)N(c2ccccc2)O1 (stereo in doubt; A) |  |  | 14 µg/mL (≈ 34.5 µM) |  | 13 µg/mL (≈ 32 µM) | 11 µg/mL (≈ 27.1 µM) |  | 10 µg/mL (≈ 24.6 µM) | 7 µg/mL (≈ 17.2 µM) | 7 µg/mL (≈ 17.2 µM)
CN[C@@H]1[C@H](O[C@H]2[C@H](O[C@H]3[C@H](O)[C@@H](O)[C@H](N=C(N)N)[C@@H](O)[C@@H]3N=C(N)N)O[C@@H](C)[C@]2(O)C=O)O[C@@H](CO)[C@H](O)[C@H]1O [STREPTOMYCIN] |  |  |  |  |  |  |  | 6 µg/mL (≈ 10.3 µM) | 3 µg/mL (≈ 5.16 µM) | 3 µg/mL (≈ 5.16 µM)
